We go through 12 molecules from ChEMBL document CHEMBL2311332, “Epidithiodiketopiperazine as a pharmacophore for protein lysine methyltransferase G9a inhibitors: reducing cytotoxicity by structural simplification” (Bioorg Med Chem Lett, 2013).

pIC50: −log10 of the molar value. The source made the active and inactive calls. No cut-off for these calls is given here.

The target of data set [1] is T1, Histone-lysine N-methyltransferase EHMT2 (Homo sapiens, UniProt Q96KQ7).
T1 sequence (Q96KQ7 whole entry): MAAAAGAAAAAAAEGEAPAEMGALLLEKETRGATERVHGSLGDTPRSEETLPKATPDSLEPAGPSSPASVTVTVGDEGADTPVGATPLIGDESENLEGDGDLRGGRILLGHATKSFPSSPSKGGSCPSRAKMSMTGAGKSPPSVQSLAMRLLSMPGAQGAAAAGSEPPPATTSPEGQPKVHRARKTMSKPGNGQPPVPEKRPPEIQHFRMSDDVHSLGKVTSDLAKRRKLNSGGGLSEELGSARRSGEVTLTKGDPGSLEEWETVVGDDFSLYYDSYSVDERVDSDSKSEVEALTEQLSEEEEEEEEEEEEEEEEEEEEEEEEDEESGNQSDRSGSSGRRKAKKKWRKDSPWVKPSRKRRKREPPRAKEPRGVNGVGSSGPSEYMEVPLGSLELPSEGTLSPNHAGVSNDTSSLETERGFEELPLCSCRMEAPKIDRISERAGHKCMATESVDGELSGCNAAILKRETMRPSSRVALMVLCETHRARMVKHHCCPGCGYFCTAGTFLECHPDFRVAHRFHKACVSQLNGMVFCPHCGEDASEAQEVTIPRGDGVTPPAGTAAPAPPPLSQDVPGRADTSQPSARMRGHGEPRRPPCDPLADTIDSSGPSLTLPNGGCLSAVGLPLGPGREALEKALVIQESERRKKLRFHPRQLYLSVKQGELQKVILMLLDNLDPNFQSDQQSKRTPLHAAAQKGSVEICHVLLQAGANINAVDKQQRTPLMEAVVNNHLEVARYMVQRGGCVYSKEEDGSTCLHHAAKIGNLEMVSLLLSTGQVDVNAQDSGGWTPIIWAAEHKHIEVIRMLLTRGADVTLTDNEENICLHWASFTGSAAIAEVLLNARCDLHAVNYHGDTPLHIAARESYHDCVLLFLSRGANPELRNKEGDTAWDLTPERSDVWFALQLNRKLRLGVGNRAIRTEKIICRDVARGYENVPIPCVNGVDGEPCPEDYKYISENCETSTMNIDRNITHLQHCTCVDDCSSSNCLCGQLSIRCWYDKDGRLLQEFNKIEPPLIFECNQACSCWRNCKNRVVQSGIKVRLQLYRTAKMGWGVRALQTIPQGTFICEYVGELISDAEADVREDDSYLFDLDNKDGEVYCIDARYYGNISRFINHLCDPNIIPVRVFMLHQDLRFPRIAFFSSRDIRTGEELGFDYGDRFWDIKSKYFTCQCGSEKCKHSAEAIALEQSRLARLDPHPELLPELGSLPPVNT
As to the kind of experiment: Inhibition of protein lysine methyltransferase G9a (unknown origin) by ELISA assay. (In an ELISA, binding on a coated surface is turned into a signal by an enzyme label.)

Data set [2] deals with T1, Histone-lysine N-methyltransferase EHMT2. As to the kind of experiment: Inhibition of protein lysine methyltransferase G9a (unknown origin) by modified ELISA assay.
The next data set concerns HL-60. Nature of the data set: Cytotoxicity against human HL60 cells at 3 to 30 uM after 4 hrs by Alamar Blue assay. The class given is cell-based. Conditions: hl-60, 4 h. Put shortly: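 HL-60 cells were exposed to the derivatives for 4 h. Cell viability was then read by alamarBlue.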
(In general: Alamar Blue is a resazurin reagent that responds to reducing activity.)

The target in data set [3] is Thioredoxin reductase (Homo sapiens) (UniProt Q16881+Q9NNW7+Q86VQ6). As to the kind of experiment: Inhibition of thioredoxin reductase (unknown origin) assessed as reduction of DTNB at 10 uM. The class given is protein assay.

Turning to `CN1C(=O)[C@H]2C[C@]3([C@]45C[C@@H]6C(=O)N(C)[C@H](CO)C(=O)N6[C@H]4Nc4ccccc45)c4ccccc4N[C@@H]3N2C(=O)[C@H]1CO`, the values for the pIC50 in data set [1] and in data set [2] were < 4.30 and < 4.00, respectively.
Regarding `CN1C(=O)[C@]23C[C@@]4([C@@]56C[C@]78SS[C@](CO)(C(=O)N7[C@@H]5Nc5ccccc56)N(C)C8=O)c5ccccc5N[C@H]4N2C(=O)[C@@]1(CO)SS3`, the pIC50 (commonly the IC50 on a negative log10 scale, so that one unit is a factor of ten) in data set [2] is 5.19.
`CN1C(=O)[C@@]23C[C@@H]4c5ccccc5N[C@@H]4N2C(=O)[C@@]1(CO[Si](C)(C)C(C)(C)C)SS3` gave a pIC50 in data set [2] of 5.48. This pIC50 lies 0.29 log units higher than the previous one.
The same measure, in the same setting: the value for `CN1C(=O)[C@]23C[C@H]4c5ccccc5N[C@H]4N2C(=O)[C@]1(CO[Si](C)(C)C(C)(C)C)SS3` was 4.63; that for `CN1C(=O)[C@@]23C[C@]4([C@]56C[C@@]78S[C@](CO)(C(=O)N7[C@H]5Nc5ccccc56)N(C)C8=O)c5ccccc5N[C@@H]4N2C(=O)[C@@]1(CO)S3` was < 4.00.
`CN1C(=O)[C@@]2(S)C[C@]3([C@]45C[C@]6(S)C(=O)N(C)[C@](S)(CO)C(=O)N6[C@H]4Nc4ccccc45)c4ccccc4N[C@@H]3N2C(=O)[C@@]1(S)CO` had a pIC50 in data set [2] of 4.57.
For `CN1C(=O)[C@@]23C[C@]4([C@]56C[C@@]78SS[C@](CO[Si](C)(C)C(C)(C)C)(C(=O)N7[C@H]5Nc5ccccc56)N(C)C8=O)c5ccccc5N[C@@H]4N2C(=O)[C@@]1(CO[Si](C)(C)C(C)(C)C)SS3`, the pIC50 in data set [2] was 5.14. This pIC50 lies 0.57 log units higher than the previous one.
For `CN1C(=O)[C@@H]2C[C@@]3([C@@]45C[C@H]6C(=O)N(C)[C@@H](CO)C(=O)N6[C@@H]4Nc4ccccc45)c4ccccc4N[C@H]3N2C(=O)[C@@H]1CO`, in data set [2], the pIC50 is < 4.00.
In the case of `CN1C(=O)C2(S)CCCN2C(=O)C1(S)CO` (racemic), the Activity entry with HL-60 is “Non-toxic”. Further, the pIC50 in data set [2] was 4.88.
On to `CN1C(=O)C23CCCN2C(=O)C1(CO)SS3` (racemic), for which, in data set [3], the inhibition entry was “inactive”. Further, in the data set with HL-60, the Activity result is “Non-toxic”. This molecule had a pIC50 in data set [2] of 5.28.
Take `CN1C(=O)C23CCCN2C(=O)C1(CO)SSS3` (racemic): in data set [3], the inhibition result was “inactive”. Further, the Activity result in the data set with HL-60 was “Non-toxic”. Also, in data set [2], the pIC50 was 5.28.
The molecule `CN1C(=O)[C@@]23C[C@]4([C@]56C[C@@]78SS[C@@](CO)(C(=O)N7[C@H]5Nc5ccccc56)N(C)C8=O)c5ccccc5N[C@@H]4N2C(=O)[C@]1(CO)SS3` [CHAETOCIN] showed a pIC50 in data set [2] of 5.14.
